Reference: ChEMBL document CHEMBL2150971, “Selective depletion of mutant p53 by cancer chemopreventive isothiocyanates and their structure-activity relationships” (J Med Chem, 2011)
The source made the active and inactive calls. The rule behind the calls is not given here.

Key:
[1] = system: Cellular tumor antigen p53 (Homo sapiens), P04637 [R280K]; assay: Induction of p53 R280K mutant depletion in human MDA-MB-231 cells at 10 uM by immunoblot analysis; assay type: cell-based
In short: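 MDA-MB-231 cells treated with 10 µM for 24 h; whole-cell lysates immunoblotted for p53 (DO-1) with β-actin loading control, ECL.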

MDA-MB-231 = assay: Induction of apoptosis in human MDA-MB-231 cells expressing p53 R280K mutant at 10 uM incubated for 24 hrs by FITC/Annexin-V staining method; assay type: functional, cell-based
In short: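 MDA-MB-231 cells at 40–50% confluency treated with DMSO or 10 µM in DMSO for 24 h; washed in cold PBS, stained with FITC-Annexin V and propidium iodide, analysed by flow cytometry; early apoptotic (Annexin V+/PI−) fraction; mean ± SD of three experiments, unequal-variance two-sample t-test.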

[2] = system: Cellular tumor antigen p53 (Homo sapiens), P04637 [G245C]; assay: Induction of p53 G245C mutant depletion in human NCI-H596 cells at 20 uM by immunoblot analysis; assay type: cell-based
[3] = system: Cellular tumor antigen p53 (Homo sapiens), P04637 [G245C]; assay: Induction of covalent cysteine modification at p53 G245C mutant in human NCI-H596 cells at 100 uM incubated for 1 hr by monochlorobimane fluorometric assay; assay type: cell-based
[4] = system: Cellular tumor antigen p53 (Homo sapiens), P04637 [G245C]; assay: Induction of conformational changes in p53 G245C mutant in human NCI-H596 cells at 60 uM incubated for 1 hr at 32 degC by tryptophan fluorescence emission spectroscopy; assay type: cell-based
In short: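 6 µM purified G245C p53 DNA-binding domain incubated 1 h at 32 °C alone, with DMSO or 60 µM agent; intrinsic fluorescence emission 285–400 nm, excitation 280 nm, slit 5 nm, 3 scans averaged.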

[5] = system: Cellular tumor antigen p53 (Homo sapiens), P04637 [G245C]; assay: Induction of p53 G245C mutant depletion in human NCI-H596 cells at 40 uM incubated for 2 hrs by immunoblot analysis; assay type: cell-based
In short: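 H596 cells (G245C p53), maintained in DMEM or RPMI-1640 with 10% FBS, treated either at 15 µM for varying times up to 24 h or at varying concentrations (10–60 µM) for 2 h; whole-cell lysates, equal protein on SDS gels, PVDF, blotted with p53 DO-1 and β-actin antibodies, ECL.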

SMILES | Activity [1] | Activity (MDA-MB-231) | Activity [2] | Activity [3] | Activity [4] | Activity [5]
S=C=NCC1CCCCC1 | inactive | inactive | inactive | inactive | – | –
S=C=Nc1ccccc1 | inactive | – | inactive | inactive | – | –
S=C=NCCCc1ccccc1 | Active | Active | Active | Active | – | –
COc1ccc(CN=C=S)cc1 | Active | – | Active | Active | – | –
S=C=NCC(c1ccccc1)c1ccccc1 | Active | Active | Active | Active | – | –
S=C=NCCCCc1ccccc1 | Active | Active | Active | – | – | –
C[S+]([O-])CCCCN=C=S (stereo unspecified) | inactive | inactive | inactive | inactive | inactive | inactive
S=C=NC(c1ccccc1)(c1ccccc1)c1ccccc1 | inactive | inactive | inactive | inactive | – | –
